In brackets after ≈: the same amount, converted by molar mass. Activity calls are given as the source filed them. The calls are words filed in the database; no cut-off is given here.
Legend:
Enterococcus faecalis [1] = assay: Antibacterial activity against Enterococcus faecalis HM-335 incubated for 18 to 20 hrs under aerobic condition by CLSI protocol based broth microdilution assay; format: functional; settings: time hrs 18-20
How it was run: (§1)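 Broth microdilution per CLSI. Strains grown aerobically overnight on trypticase soy agar at 37 °C. Inoculum set to 0.5 McFarland, diluted in trypticase soy broth to about 5 × 10⁵ CFU/mL. Agents serially diluted, plates incubated aerobically at 37 °C for 18–20 h. MIC is the lowest concentration with no visible growth. Compound stocks 10 mg/mL in DMSO.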

Enterococcus faecium [2] = assay: Antibacterial activity against Enterococcus faecium NR-32052 incubated for 18 to 20 hrs under aerobic condition by CLSI protocol based broth microdilution assay; format: functional; settings: time hrs 18-20; how it was run: as §1
Enterococcus faecium [3] = assay: Antibacterial activity against Enterococcus faecium NR-28978 incubated for 18 to 20 hrs under aerobic condition by CLSI protocol based broth microdilution assay; format: functional; settings: time hrs 18-20; how it was run: as §1
Enterococcus faecium [4] = assay: Antibacterial activity against Enterococcus faecium NR-31914 incubated for 18 to 20 hrs under aerobic condition by CLSI protocol based broth microdilution assay; format: functional; settings: time hrs 18-20; how it was run: as §1
Enterococcus faecium [5] = assay: Antibacterial activity against Enterococcus faecium NR-31903 incubated for 18 to 20 hrs under aerobic condition by CLSI protocol based broth microdilution assay; format: functional; settings: time hrs 18-20; how it was run: as §1
Enterococcus faecium [6] = assay: Antibacterial activity against Enterococcus faecium HM968 incubated for 18 to 20 hrs under aerobic condition by CLSI protocol based broth microdilution assay; format: functional; settings: time hrs 18-20; how it was run: as §1
Enterococcus faecium [7] = assay: Antibacterial activity against Enterococcus faecium NR-32065 incubated for 18 to 20 hrs under aerobic condition by CLSI protocol based broth microdilution assay; format: functional; settings: time hrs 18-20; how it was run: as §1
Enterococcus faecium [8] = assay: Antibacterial activity against Enterococcus faecium NR-31972 incubated for 18 to 20 hrs under aerobic condition by CLSI protocol based broth microdilution assay; format: functional; settings: time hrs 18-20; how it was run: as §1
Enterococcus faecium [9] = assay: Antibacterial activity against Enterococcus faecium NR-31971 incubated for 18 to 20 hrs under aerobic condition by CLSI protocol based broth microdilution assay; format: functional; settings: time hrs 18-20; how it was run: as §1
Enterococcus faecium [10] = assay: Antibacterial activity against Enterococcus faecium NR-31916 incubated for 18 to 20 hrs under aerobic condition by CLSI protocol based broth microdilution assay; format: functional; settings: time hrs 18-20; how it was run: as §1
Enterococcus faecium [11] = assay: Inhibition of carbonic anhydrase in Enterococcus faecium ATCC 700221 assessed as antibacterial activity incubated for 18 to 20 hrs in presence of 5% CO2 by CLSI protocol based broth microdilution assay; settings: time hrs 18-20
How it was run: (§2)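 CLSI broth microdilution: inoculum about 5 × 10⁵ CFU/mL in trypticase soy broth with serial dilutions of agents. Paired plates incubated at 37 °C for 18–20 h, one set in ambient air ("normal"), the other under 5% CO₂. MIC is the lowest concentration completely inhibiting visible growth.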

Enterococcus faecium [12] = assay: Inhibition of carbonic anhydrase in Enterococcus faecium ATCC 700221 assessed as antibacterial activity incubated for 18 to 20 hrs in presence of ambient air by CLSI protocol based broth microdilution assay; settings: time hrs 18-20; how it was run: as §2
Enterococcus faecium [13] = assay: Antibacterial activity against Enterococcus faecium HM965 incubated for 18 to 20 hrs under aerobic condition by CLSI protocol based broth microdilution assay; format: functional; settings: time hrs 18-20; how it was run: as §1
Enterococcus faecalis [14] = assay: Antibacterial activity against Enterococcus faecalis NR-31975 incubated for 18 to 20 hrs under aerobic condition by CLSI protocol based broth microdilution assay; format: functional, organism-based; settings: time hrs 18-20; how it was run: as §1
Enterococcus faecalis [15] = assay: Antibacterial activity against Enterococcus faecalis HM-334 incubated for 18 to 20 hrs under aerobic condition by CLSI protocol based broth microdilution assay; format: functional; settings: time hrs 18-20; how it was run: as §1
[16] = Cytotoxicity against human Caco2 cells incubated for 2 hrs by MTS assay; format: cell-based; settings: Caco-2 cells
How it was run: (§3)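 Caco-2 cells maintained in DMEM with 10% FBS, non-essential amino acids and penicillin-streptomycin at 37 °C, 5% CO₂. Compound exposure for 2 h in serum-free medium at several concentrations; DMSO-matched controls. Viability expressed relative to DMSO controls (mean ± SD), and CC₅₀ derived.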

Enterococcus faecalis [17] = assay: Antibacterial activity against Enterococcus faecalis NR-31970 incubated for 18 to 20 hrs under aerobic condition by CLSI protocol based broth microdilution assay; format: functional, organism-based; settings: time hrs 18-20; how it was run: as §1
Caco-2 = assay: Cytotoxicity against human Caco2 cells at 128 ug/ml incubated for 2 hrs by MTS assay; format: cell-based; settings: caco-2, 2 h, dose 128 µg/ml; how it was run: as §3

## CN[C@H](CC(C)C)C(=O)N[C@H]1C(=O)N[C@@H](CC(N)=O)C(=O)N[C@H]2C(=O)N[C@H]3C(=O)N[C@H](C(=O)N[C@H](C(=O)O)c4cc(O)cc(O)c4-c4cc3ccc4O)[C@H](O)c3ccc(c(Cl)c3)Oc3cc2cc(c3O[C@@H]2O[C@H](CO)[C@@H](O)[C@H](O)[C@H]2O[C@H]2C[C@](C)(N)[C@H](O)[C@H](C)O2)Oc2ccc(cc2Cl)[C@H]1O [VANCOMYCIN]
Enterococcus faecalis [1]
  MIC: > 64 µg/mL
Enterococcus faecium [2]
  MIC: 64 µg/mL (≈ 44.2 µM)
Enterococcus faecium [3]
  MIC: 32 µg/mL (≈ 22.1 µM)
Enterococcus faecium [4]
  MIC: 64 µg/mL (≈ 44.2 µM)
Enterococcus faecium [5]
  MIC: > 64 µg/mL
Enterococcus faecium [6]
  MIC: 64 µg/mL (≈ 44.2 µM)
Enterococcus faecium [7]
  MIC: 64 µg/mL (≈ 44.2 µM)
Enterococcus faecium [8]
  MIC: > 64 µg/mL
Enterococcus faecium [9]
  MIC: 64 µg/mL (≈ 44.2 µM)
Enterococcus faecium [10]
  MIC: > 64 µg/mL

## CCCC(=O)Nc1nnc(S(N)(=O)=O)s1
Enterococcus faecium [11]
  inhibition: inactive
Enterococcus faecium [12]
  inhibition: Active
Enterococcus faecium [13]
  MIC: 0.5 µg/mL (≈ 2 µM)

## CC(C)(C)CC(=O)Nc1nnc(S(N)(=O)=O)s1
Enterococcus faecalis [1]
  MIC: 0.03 µg/mL (≈ 0.108 µM)
Enterococcus faecium [2]
  MIC: 0.015 µg/mL (≈ 0.0539 µM)
Enterococcus faecalis [14]
  Activity: Active
Enterococcus faecium [3]
  MIC: 0.03 µg/mL (≈ 0.108 µM)
Enterococcus faecium [4]
  MIC: 0.007 µg/mL (≈ 0.0251 µM)
Enterococcus faecium [5]
  MIC: 0.015 µg/mL (≈ 0.0539 µM)
Enterococcus faecium [11]
  inhibition: inactive
Enterococcus faecalis [15]
  MIC: 0.03 µg/mL (≈ 0.108 µM)
Enterococcus faecium [6]
  MIC: 0.015 µg/mL (≈ 0.0539 µM)
Enterococcus faecium [12]
  inhibition: Active
Enterococcus faecium [7]
  MIC: 0.007 µg/mL (≈ 0.0251 µM)
Enterococcus faecium [8]
  MIC: 0.015 µg/mL (≈ 0.0539 µM)
Enterococcus faecium [9]
  MIC: 0.06 µg/mL (≈ 0.216 µM)
[16]
  CC50 at 2 h: > 128 µg/mL
Enterococcus faecalis [17]
  Activity: Active
Enterococcus faecium [10]
  MIC: 0.03 µg/mL (≈ 0.108 µM)
Enterococcus faecium [13]
  MIC: 0.015 µg/mL (≈ 0.0539 µM)
Caco-2
  Activity: Non-Toxic

## CN1CCN(CC(=O)Nc2nnc(S(N)(=O)=O)s2)CC1
Enterococcus faecium [11]
  inhibition: inactive
Enterococcus faecium [12]
  inhibition: Active
Enterococcus faecium [13]
  MIC: 8 µg/mL (≈ 25 µM)

## CC1CCC(C(=O)Nc2nnc(S(N)(=O)=O)s2)CC1 (stereo not drawn)
Enterococcus faecium [13]
  MIC: 0.25 µg/mL (≈ 0.821 µM)

## NS(=O)(=O)c1nnc(NC(=O)CCN2CCOCC2)s1
Enterococcus faecium [11]
  inhibition: inactive
Enterococcus faecium [12]
  inhibition: Active
Enterococcus faecium [13]
  MIC: 2 µg/mL (≈ 6.22 µM)

## CC1(C(=O)Nc2nnc(S(N)(=O)=O)s2)CCCCC1
Enterococcus faecium [13]
  MIC: 0.25 µg/mL (≈ 0.821 µM)

## CCNc1nnc(S(N)(=O)=O)s1
Enterococcus faecium [13]
  MIC: > 64 µg/mL

## NS(=O)(=O)c1nnc(NCC2CCCCC2)s1
Enterococcus faecium [13]
  MIC: > 64 µg/mL

## CC(=O)Nc1ncc(S(N)(=O)=O)s1
Enterococcus faecium [13]
  MIC: > 64 µg/mL

## NS(=O)(=O)c1nnc(NC(=O)C2CCCC2)s1
Enterococcus faecalis [1]
  MIC: 0.5 µg/mL (≈ 1.81 µM)
Enterococcus faecium [2]
  MIC: 0.5 µg/mL (≈ 1.81 µM)
Enterococcus faecalis [14]
  Activity: Active
Enterococcus faecium [3]
  MIC: 0.5 µg/mL (≈ 1.81 µM)
Enterococcus faecium [4]
  MIC: 0.5 µg/mL (≈ 1.81 µM)
Enterococcus faecium [5]
  MIC: 0.5 µg/mL (≈ 1.81 µM)
Enterococcus faecium [11]
  inhibition: inactive
Enterococcus faecalis [15]
  MIC: 0.5 µg/mL (≈ 1.81 µM)
Enterococcus faecium [6]
  MIC: 0.5 µg/mL (≈ 1.81 µM)
Enterococcus faecium [12]
  inhibition: Active
Enterococcus faecium [7]
  MIC: 0.5 µg/mL (≈ 1.81 µM)
Enterococcus faecium [8]
  MIC: 1 µg/mL (≈ 3.62 µM)
Enterococcus faecium [9]
  MIC: 1 µg/mL (≈ 3.62 µM)
[16]
  CC50 at 2 h: > 128 µg/mL
Enterococcus faecalis [17]
  Activity: Active
Enterococcus faecium [10]
  MIC: 0.5 µg/mL (≈ 1.81 µM)
Enterococcus faecium [13]
  MIC: 0.25 µg/mL (≈ 0.905 µM)
Caco-2
  Activity: Non-Toxic

## CC(C)CC(=O)Nc1nnc(S(N)(=O)=O)s1
Enterococcus faecalis [1]
  MIC: 0.125 µg/mL (≈ 0.473 µM)
Enterococcus faecium [2]
  MIC: 0.125 µg/mL (≈ 0.473 µM)
Enterococcus faecalis [14]
  Activity: Active
Enterococcus faecium [3]
  MIC: 0.25 µg/mL (≈ 0.946 µM)
Enterococcus faecium [4]
  MIC: 0.25 µg/mL (≈ 0.946 µM)
Enterococcus faecium [5]
  MIC: 0.125 µg/mL (≈ 0.473 µM)
Enterococcus faecalis [15]
  MIC: 0.5 µg/mL (≈ 1.89 µM)
Enterococcus faecium [6]
  MIC: 0.125 µg/mL (≈ 0.473 µM)
Enterococcus faecium [7]
  MIC: 0.25 µg/mL (≈ 0.946 µM)
Enterococcus faecium [8]
  MIC: 0.5 µg/mL (≈ 1.89 µM)
Enterococcus faecium [9]
  MIC: 0.5 µg/mL (≈ 1.89 µM)
[16]
  CC50 at 2 h: > 128 µg/mL
Enterococcus faecalis [17]
  Activity: Active
Enterococcus faecium [10]
  MIC: 0.125 µg/mL (≈ 0.473 µM)
Enterococcus faecium [13]
  MIC: 0.125 µg/mL (≈ 0.473 µM)
Caco-2
  Activity: Non-Toxic

## CC(=O)Nc1nnc(S(C)(=O)=O)s1
Enterococcus faecium [13]
  MIC: > 64 µg/mL

## NS(=O)(=O)c1nnc(NC(=O)C2CCCCC2)s1
Enterococcus faecalis [1]
  MIC: 0.5 µg/mL (≈ 1.72 µM)
Enterococcus faecium [2]
  MIC: 0.5 µg/mL (≈ 1.72 µM)
Enterococcus faecalis [14]
  Activity: Active
Enterococcus faecium [3]
  MIC: 0.5 µg/mL (≈ 1.72 µM)
Enterococcus faecium [4]
  MIC: 0.5 µg/mL (≈ 1.72 µM)
Enterococcus faecium [5]
  MIC: 0.5 µg/mL (≈ 1.72 µM)
Enterococcus faecalis [15]
  MIC: 0.25 µg/mL (≈ 0.861 µM)
Enterococcus faecium [6]
  MIC: 0.5 µg/mL (≈ 1.72 µM)
Enterococcus faecium [7]
  MIC: 0.5 µg/mL (≈ 1.72 µM)
Enterococcus faecium [8]
  MIC: 0.25 µg/mL (≈ 0.861 µM)
Enterococcus faecium [9]
  MIC: 0.5 µg/mL (≈ 1.72 µM)
[16]
  CC50 at 2 h: > 128 µg/mL
Enterococcus faecalis [17]
  Activity: Active
Enterococcus faecium [10]
  MIC: 0.25 µg/mL (≈ 0.861 µM)
Enterococcus faecium [13]
  MIC: 0.25 µg/mL (≈ 0.861 µM)
Caco-2
  Activity: Non-Toxic
